Results taken from ChEMBL document CHEMBL1131145, “Halogenated chalcones with high-affinity binding to P-glycoprotein: potential modulators of multidrug resistance” (J Med Chem, 1998).

Assays:
[1] = The dissociation constant was measured as binding affinity to P-Glycoprotein C-terminal cytosolic domain using the grafit program.
In short: (§1)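 Tryptophan fluorescence excited at 295 nm, emission scanned 310–380 nm and integrated after buffer Raman subtraction. Chalcone titrated in successive additions up to 20 µM. Quenching corrected for inner-filter effect using N-acetyltryptophanamide. KD and ΔFmax obtained by curve fitting.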

[2] = The maximal fluorescence quenching was determined using the Grafit program.; in short: as §1

| SMILES | Kd [1] [µM] | maximal fluorescence quenching [2] [%] |
| --- | --- | --- |
| O=C(/C=C/c1ccc(I)cc1)c1c(O)cc(O)cc1O | 0.25 | 86.6 |
| O=C(/C=C/c1ccc(Cl)cc1)c1c(O)cc(O)cc1O [4-CHLORO-2',4',6'-TRIHYDROXYCHALCONE] | 1.3 | 80.1 |
| O=C(/C=C/c1ccccc1)c1c(O)cc(O)cc1O [2',4',6-TRIHYDROXYCHALCONE] | – | 87.8 |

Next, values leading:

| Kd [1] [µM] | maximal fluorescence quenching [2] [%] | SMILES |
| --- | --- | --- |
| 4.8 | 86.8 | O=C(/C=C/c1ccc(O)cc1)c1c(O)cc(O)cc1O [4,2',4',6'-TETRAHYDROXYCHALCONE] |
| 0.57 | 88.7 | O=C(/C=C/c1ccc(Br)cc1)c1c(O)cc(O)cc1O [4-BROMO-2',4',6'-TRIHYDROXYCHALCONE] |
| 3.6 | 88.1 | O=C(/C=C/c1ccc(F)cc1)c1c(O)cc(O)cc1O [4-FLUORO-2',4',6'-TRIHYDROXYCHALCONE] |
| 2.3 | 85.5 | COc1ccc(/C=C/C(=O)c2c(O)cc(O)cc2O)cc1 [4-METHOXYL-2',4',6'-TRIHYDROXYCHALCONE] |
